Data reported in paper PMC4556268 (Biochemistry, 2008).
Like-named read-outs stand apart in the source and are kept apart here.

How the values were obtained:
RhoGDIα [1] = target: T1, RhoGDIα (Homo sapiens, UniProt P52565); assay: Photo-affinity labeling of RhoGDIα with azialcohols, LC-MSMS; type: binding
T1 sequence (P52565 1-204): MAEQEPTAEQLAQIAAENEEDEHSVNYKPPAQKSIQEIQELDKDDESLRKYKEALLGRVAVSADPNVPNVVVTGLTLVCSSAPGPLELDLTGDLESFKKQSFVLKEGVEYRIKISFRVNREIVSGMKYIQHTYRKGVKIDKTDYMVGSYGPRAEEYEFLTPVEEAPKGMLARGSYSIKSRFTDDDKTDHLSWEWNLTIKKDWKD

RhoGDIα [2] = target: T1, RhoGDIα; type: binding
How it was run: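 For n-alkanols, halothane was equilibrated first, then alkanol titrated from stocks while emission at 330 nm was tracked; buffer-only additions controlled for halothane evaporation. For AGGC (0–300 µM), 30 min preincubation ±1 mM halothane in gas-tight syringes, then dilution into cuvette. Recovery […] fitted by Hill-type equation (EC50, Fmax, h).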

RhoGDIα [3] = target: T1, RhoGDIα; type: binding; remark: listed apart in the source
How it was run: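 RhoGDIα at 500 nM in 2.8 mL Buffer B (pH 7.5 Tris) in screw-top sealed cuvette with minimal headspace; halothane 0–800 µM; 60 min at room temperature. Steady-state tryptophan emission spectra, excitation 295 nm. Quenching taken as FQ/F0, averaging >10 points at the emission maximum. Fitted to Eq. 1 for Kd, h and maximal quenching.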

RhoGDIα–Cdc42 complex = target: T2, RhoGDIα–Cdc42 complex (Homo sapiens, UniProt P52565); type: biochemical; conditions: for effect on association of Cdc42 with membranes (Req,Cdc42) / Cdc42–RhoGDIα Dissociation h: with EDTA and GMPPNP; for Cdc42–RhoGDIα Dissociation h: fit to Eq. 6
T2 sequence (P52565 1-204): T1 sequence (P52565 1-204)
How it was run: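 SPR on L1 chip at 25°C. Running buffer 10 mM HEPES pH 7.4, 150 mM NaCl. Surface cleaned with 10 mM CHAPS; POPC/POPS (4:1) 100 nm LUV captured at 5 µL/min for 15 min; conditioned with 10 mM glycine pH 1.5 and 10 mM NaOH. RhoGDIα–Cdc42 complex typically 0.5 µM in Buffer A with 50 µM GMPPNP and n-alkanol. 14.3 mM EDTA initiated exchange and dissociation. Req from first-order fits versus complex concentration.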

Cdc42 = Cdc42 (Homo sapiens, UniProt P60953); conditions: 50 mM (results not shown)
Sequence of Cdc42 (P60953 whole entry): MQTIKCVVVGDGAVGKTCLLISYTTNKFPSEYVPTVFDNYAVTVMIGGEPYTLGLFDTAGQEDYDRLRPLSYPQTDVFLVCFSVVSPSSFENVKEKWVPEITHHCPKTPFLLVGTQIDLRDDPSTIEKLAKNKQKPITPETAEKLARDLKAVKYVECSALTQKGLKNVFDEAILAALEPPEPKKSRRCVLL

[4] = read-out: Halothane Binding EC50, 0.2 mM halothane, RhoGDIα 500 nM, fit to Eq. 2
[5] = read-out: Halothane Binding KI, 0.2 mM halothane, calculated using Eq. 3

SMILES: CC1(CCO)N=N1 [3-azibutanol]
- Lowest 3-azialcohol concentration where photoincorporation was detected (RhoGDIα [1]; AGGC +): 100 µM
- Residue photolabeled / photolabeled peptide (RhoGDIα [1]; AGGC –): Photolabeled peptide not detected

SMILES: CCCCCC1(CCO)N=N1 [3-azioctanol]
- Lowest 3-azialcohol concentration where photoincorporation was detected (RhoGDIα [1]; AGGC +): 10 µM
- Lowest 3-azialcohol concentration where photoincorporation was detected (RhoGDIα [1]; AGGC –): 10 µM
- photolabeling of E193 (RhoGDIα [1]; at levels up to 1 mM): not photolabeled

SMILES: CC(=O)N[C@@H](CSC/C=C(\C)CC/C=C(\C)CC/C=C(\C)CCC=C(C)C)C(=O)O [AGGC, N-acetyl geranylgeranyl cysteine]
- effect on RhoGDIα tryptophan fluorescence in the absence of halothane (RhoGDIα [2]; control without halothane (results not shown)): unaffected
- Ki (RhoGDIα [2]; read-out: KI for the displacement of halothane, from EC50 by Eq. 3): 0.01 mM

SMILES: FC(F)(F)C(Cl)Br (stereo not shown) [halothane, 2-bromo-2-chloro-1,1,1-trifluoroethane]
- Kd (RhoGDIα [3]): 0.147 ± 0.007 mM
- blue shift in the emission maxima (RhoGDIα [3]; dose dependent, halothane 0–800 µM): ~ 2 nm
- Hill coefficient h for halothane binding (RhoGDIα [3]; fit to Eq. 1): 0.91±0.2
- plateau tryptophan fluorescence intensity, of the original signal (RhoGDIα [3]; halothane 0–800 µM): ~ 30%

SMILES: CCCCCCCO [n-heptanol]
- effect on halothane-induced tryptophan quenching (RhoGDIα [2]; 0.2 mM halothane): negligible effects
- effect on association of Cdc42 with membranes (Req,Cdc42) (RhoGDIα–Cdc42 complex): unaffected

SMILES: CCCCCCO [n-hexanol]
- effect on halothane-induced tryptophan quenching (RhoGDIα [2]; 0.2 mM halothane): did not reach saturation within the concentration range used
- effect on association of Cdc42 with membranes (Req,Cdc42) (RhoGDIα–Cdc42 complex): unaffected

SMILES: CCO [n=2, ethanol]
- Halothane Binding h (RhoGDIα [2]; 0.2 mM halothane, fit to Eq. 2): 1.4 ± 0.4
- EC50 (RhoGDIα [2]; [4]): 100 ± 58 mM
- Ki (RhoGDIα [2]; [5]): 42 ± 24 mM
- Cdc42–RhoGDIα Dissociation h (RhoGDIα–Cdc42 complex): 1.2 ± 0.2

SMILES: CCCO [n=3]
- Halothane Binding Fmax (RhoGDIα [2]; 0.2 mM halothane, fit to Eq. 2): 40 ± 9
- Halothane Binding h (RhoGDIα [2]; 0.2 mM halothane, fit to Eq. 2): 1.2 ± 0.2
- EC50 (RhoGDIα [2]; [4]): 48 ± 4.5 mM
- Ki (RhoGDIα [2]; [5]): 20 ± 2 mM

SMILES: CCCCO [n=4, n-butanol]
- Fmax for displacement of halothane (RhoGDIα [2]; 0.1 mM halothane): 0.55 ± 0.06
- h for displacement of halothane (RhoGDIα [2]; 0.1 mM halothane): 1.0 ± 0.4
- Fmax for displacement of halothane (RhoGDIα [2]; 0.2 mM halothane): 0.59 ± 0.04
- h for displacement of halothane (RhoGDIα [2]; 0.2 mM halothane): 1.1 ± 0.2
- Halothane Binding Fmax (RhoGDIα [2]; 0.2 mM halothane, fit to Eq. 2): 51 ± 4
- Halothane Binding h (RhoGDIα [2]; 0.2 mM halothane, fit to Eq. 2): 1.1 ± 0.1
- Fmax for displacement of halothane (RhoGDIα [2]; 0.5 mM halothane): 0.59 ± 0.05
- h for displacement of halothane (RhoGDIα [2]; 0.5 mM halothane): 1.0 ± 0.1
- Fmax for displacement of halothane (RhoGDIα [2]; 1.0 mM halothane): 0.65 ± 0.08
- h for displacement of halothane (RhoGDIα [2]; 1.0 mM halothane): 1.2 ± 0.2
- Hill coefficient h (RhoGDIα [2]; independent of halothane concentration or chain length): ~ 1
- EC50 (RhoGDIα [2]; read-out: EC50 for displacement of halothane, 0.1 mM halothane): 3 ± 1 mM
- EC50 (RhoGDIα [2]; read-out: EC50 for displacement of halothane, 0.2 mM halothane): 11 ± 3 mM
- EC50 (RhoGDIα [2]; read-out: EC50 for displacement of halothane, 0.5 mM halothane): 22 ± 5 mM
- EC50 (RhoGDIα [2]; read-out: EC50 for displacement of halothane, 1.0 mM halothane): 52 ± 8 mM
- EC50 (RhoGDIα [2]; [4]): 10 ± 3 mM
- Ki (RhoGDIα [2]; [5]): 4.2 ± 1.2 mM
- effect on association of Cdc42 with membranes (RhoGDIα–Cdc42 complex; in the absence of EDTA and GMPPNP): negligible effects
- Cdc42–RhoGDIα Dissociation h (RhoGDIα–Cdc42 complex): 1.5 ± 0.3
- effect on rate and extent of exchange of MANT-GDP for GDP (Cdc42): neither the rate nor the extent of exchange of MANT-GDP for GDP were affected
